Here are results for eight molecules from ChEMBL document CHEMBL4028840, “6-Nitro-2,3-dihydroimidazo[2,1-b][1,3]thiazoles: Facile synthesis and comparative appraisal against tuberculosis and neglected tropical diseases” (Bioorg Med Chem Lett, 2017).

≈ marks a conversion by molar mass, not a printed value.

The nature of data set [1]: Solubility in water at pH 7 after 15 mins by HPLC method. In kind it is physicochemical. The settings on record: for solubility at 0.25 h: water, pH 7. The gist of the method:
(§1)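 Solubility measured at 20 °C by HPLC, in water (pH 7) or 0.1 M HCl (pH 1).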

Data set [2] concerns Mycobacterium tuberculosis. Put plainly: Anti-tubercular activity against Mycobacterium tuberculosis infected in BALB/c mouse assessed as reduction in lung colony forming units at 100 mg/kg, po administered via gavage for 5 days each week for 3 weeks measured after 1 day post last dose relative to PA-824. In kind it is functional. Put shortly: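 Mouse model of acute TB infection. Oral dosing at 100 mg/kg daily, 5 days per week, for 3 weeks. Read-out is fold reduction in lung CFU, expressed as a ratio to the fold CFU reduction from the reference nitroimidazole run alongside.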

Data set [3] is described as follows: Stability in pooled human liver microsomes assessed as compound remaining measured after 1 hr. In kind it is ADME, microsome. The note with it: read-out: Stability. A general note: Liver microsomes are a subcellular fraction often used to study metabolism.
Data set [4] in a line: Stability in CD-1 mouse liver microsomes assessed as compound remaining measured after 1 hr. In kind it is ADME, microsome. The settings on record: read-out: Stability.
Data set [5] relates to Mycobacterium tuberculosis. Kind of data set: Anti-tubercular activity against Mycobacterium tuberculosis H37Rv ATCC 27294 after 10 days under hypoxic condition by low-oxygen recovery assay. In kind it is functional. The note with it: Mycobacterium tuberculosis, H37Rv ATCC 27294, 240 h; read-out: MIC. Put shortly: (§2)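 M. tuberculosis H37Rv MIC measured in two assays: aerobic growth by MABA and hypoxic exposure by LORA. Each value is the mean of ≥2 independent determinations.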

Data set [6] deals with Mycobacterium tuberculosis. Kind of data set: Anti-tubercular activity against Mycobacterium tuberculosis H37Rv ATCC 27294 after 7 days under aerobic condition by microplate alamar blue assay. In kind it is functional. The note with it: Mycobacterium tuberculosis, H37Rv ATCC 27294, 168 h; read-out: MIC. Put shortly: as §2
(In general: Resazurin is reduced to fluorescent resorufin, in cell work by metabolically active cells.)

Data set [7] concerns Leishmania infantum. Put plainly: Anti-parasitic activity against Leishmania infantum MHOM/MA(BE)/67 amastigotes infected in mouse primary peritoneal macrophages after 5 days by giemsa staining based microscopic method. In kind it is functional. The settings on record: Leishmania infantum, MHOM/MA(BE)/67, 120 h. Put shortly:
(§3)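 IC50 for growth inhibition of L. infantum, T. cruzi and T. brucei parasites, or for cytotoxicity toward human lung fibroblasts (MRC-5). Values are means of two or more independent experiments.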

Data set [8] relates to Trypanosoma cruzi. Put plainly: Anti-parasitic activity against Trypanosoma cruzi Tulahuen CL2 infected in human MRC5 cells after 7 days by chlorophenol red […]-D-galactopyranoside dye based assay. The note with it: Trypanosoma cruzi, Tulahuen CL2, MRC5, 168 h. In kind it is functional, cell-based. The gist of the method:
as §3

The subject of data set [9] is Trypanosoma brucei brucei. Put plainly: Anti-parasitic activity against Trypanosoma brucei brucei Squib-427 after 72 hrs by resazurin dye based fluorescence assay. In kind it is functional. The settings on record: Trypanosoma brucei, Squib-427, 72 h. The gist of the method: as §3
The nature of data set [10]: Cytotoxicity against human MRC5 SV2 cells after 72 hrs by resazurin dye based fluorescence assay. In kind it is cell-based. The settings on record: Homo sapiens, MRC-5 SV2, 72 h. Put shortly:
as §3

Data set [11] relates to Vero. Kind of data set: Cytotoxicity against African green monkey Vero cells after 72 hrs by MTS/PMS assay. The format is cell-based. The settings on record: Chlorocebus sabaeus. Put shortly:
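VERO mammalian cells exposed for 72 h. Cytotoxicity IC50 comes from a single test.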

Data set [12] can be described thus: Solubility in HCl at pH 1 after 15 mins by HPLC method. The format is physicochemical. Put shortly:
as §1

Broadly, the solubility is how much of the substance goes into solution per volume. In the case of `CC1(COCc2ccc(OC(F)(F)F)cc2)Cn2cc([N+](=O)[O-])nc2O1` (stereo not given), the concentration in solution in [1] (solubility at 0.25 h) came to 11 µg/mL (≈ 29.5 µM). The “fold change (FC)” value in data set [2] amounted to 0.025.
In the case of `C[C@]1(COc2ccc(N3CCC(Oc4ccc(OC(F)(F)F)cc4)CC3)cc2)Cn2cc([N+](=O)[O-])nc2O1`, the remaining at 1 h in data set [3] came out at 71%; in data set [4], 87%. Besides, in data set [2], the “fold change (FC)” value came out at 68.
In general, MIC refers to the smallest concentration in the dilution series that meets the test's criterion for growth inhibition. A word on the IC50: it is the concentration that gives 50% inhibition. As for `CC1(COCc2ccc(OC(F)(F)F)cc2)Cn2cc([N+](=O)[O-])nc2S1` (stereo not given), the figures for the minimum inhibitory concentration (MIC) in [5] and in data set [6] were 7.9 µM (≈ 3.08 µg/mL) and 0.24 µM (≈ 0.0934 µg/mL), respectively. The concentration for half-maximal inhibition (IC50) in data set [7] was 57 µM; in [8], 0.67 µM; in [9], 56 µM; in data set [10], > 64 µM. The molecule also came in with a solubility at 0.25 h in data set [1] of 2.4 µg/mL (≈ 6.16 µM).
As to `CC1(COc2ccc(-c3ccc(OC(F)(F)F)cc3)cc2)Cn2cc([N+](=O)[O-])nc2S1` (stereo not given), the half-inhibitory concentration (IC50) in data set [11] is > 128 µM; in data set [7] it was 45 µM; in data set [8], 0.085 µM; in data set [9], > 64 µM; in data set [10], > 64 µM. In addition, the MIC in [5] was > 128 µM; in data set [6], 0.063 µM (≈ 0.0284 µg/mL). This molecule displayed a solubility at 0.25 h in data set [1] of 0.25 µg/mL (≈ 0.554 µM). The remaining at 1 h was 84% in data set [3] and 75% in data set [4]. In addition, the “fold change (FC)” value in data set [2] is listed as 5.7.
In [1] (buffer, pH 7, 0.25 h), `CC1(COc2ccc(-c3ccc(OC(F)(F)F)cc3)cc2)Cn2cc([N+](=O)[O-])nc2O1` (stereo not given) registered a solubility of 0.41 µg/mL (≈ 0.942 µM). The “fold change (FC)” value in [2] is 115.
Consider `C[C@]1(COCc2ccc(OC(F)(F)F)cc2)Cn2cc([N+](=O)[O-])nc2S1`, for which the IC50 was 24 µM in [11]; > 64 µM in [7]; 0.57 µM in data set [8]; > 64 µM in data set [9]; 43 µM in data set [10]. Also, the MIC in data set [5] was 5.8 µM (≈ 2.26 µg/mL); in [6], 0.2 µM (≈ 0.0779 µg/mL). Further, the figures for the remaining at 1 h in [3] and in data set [4] were 29% and 0%, respectively.
As for `O=[N+]([O-])c1cn2c(n1)OC[C@@H](COc1ccc(OC(F)(F)F)cc1)C2`, the remaining at 1 h in data set [3] came out at 82%; in data set [4], 94%.
Consider `CC1(COc2ccc(N3CCC(Oc4ccc(OC(F)(F)F)cc4)CC3)cc2)Cn2cc([N+](=O)[O-])nc2S1` (stereo not given), for which the IC50 in data set [11] was > 128 µM; in data set [7], 53 µM; in data set [8], 0.055 µM; in [9], 59 µM; in data set [10] it was > 64 µM. Also, the minimal inhibitory concentration (MIC) was 71 µM (≈ 39.1 µg/mL) in data set [5] and 0.073 µM (≈ 0.0402 µg/mL) in data set [6]. In addition, the solubility at 0.25 h in data set [1] was determined as 0.18 µg/mL (≈ 0.327 µM); in [12] it was 13 µg/mL (≈ 23.6 µM).
